Data as given in ChEMBL document CHEMBL1124838, “5-Hydroxytryptamine (5-HT3) receptor antagonists. 2. 1-Indolinecarboxamides” (J Med Chem, 1990).

These compounds were tested against Serotonin 3 (5-HT3) receptor (Rattus norvegicus) (UniProt P35563+Q9JJ16) (assay: Antagonist potency to 5-hydroxytryptamine 3 receptor was assayed by antagonism of the 5-HT-evoked reflex bradycardia [Bezold-Jarisch(BJ) reflex] in rats).
Type: functional
Method in brief: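 Male rats (260–290 g) anesthetized with urethane (1.25 g/kg ip); blood pressure and heart rate recorded. 5-HT given repeatedly at a submaximal 6 μg/kg iv, and heart-rate changes quantified. Test drug given iv before 5-HT. ID50 is the dose that cuts the 5-HT-evoked response to 50% of control.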
In the case of `CN1C2CCC1CC(NC(=O)N1CCc3cc(Cl)ccc31)C2` (centres undefined), the ID50 is reported as over 10 µg/kg.
In the case of `CCC1CN(C(=O)NC2CC3CCC(C2)N3C)c2ccccc21` (centres undefined), the ID50 is reported as 1.5 µg/kg.
For `CN1C2CCC1CC(NC(=O)N1CC3(CCCC3)c3ccccc31)C2` (centres undefined), the ID50 was 1.2 µg/kg.
`CN1C2CCC1CC(NC(=O)N1CC(c3ccccc3)c3ccccc31)C2` (centres undefined) was tested, and the ID50 was 1.8 µg/kg.
`CCc1cn(C(=O)NC2CC3CCC(C2)N3C)c2ccccc12` (centres undefined) was tested, and the ID50 was 2 µg/kg.
`COc1ccc2c(c1)CCN2C(=O)NC1CC2CCC(C1)N2C` (centres undefined) showed an ID50 of over 10 µg/kg.
`CC1c2ccccc2N(C(=O)NC2CC3CCC(C2)N3C)C1C` (centres undefined) gave an ID50 of 0.5 µg/kg.
Work on `CN1C2CCCC1CC(NC(=O)c1nn(C)c3ccccc13)C2` (centres undefined) yielded an ID50 of 0.7 µg/kg.
With `Cc1cn(C(=O)NC2CC3CCC(C2)N3C)c2ccccc12` (centres undefined) the ID50 was 1.6 µg/kg.
In the case of `CN1C2CCC1CC(NC(=O)C1=CC(C)(C)c3ccccc31)C2` (centres undefined), the ID50 is reported as 1 µg/kg.
With `CN1C2CCC1CC(NC(=O)N1CC3(CCCCC3)c3ccccc31)C2` (centres undefined) the ID50 was 3.6 µg/kg.
Compound `CC1Cc2ccccc2N1C(=O)NC1CC2CCC(C1)N2C` (centres undefined) has an ID50 of 0.8 µg/kg.
With `CN1C2CCC1CC(NC(=O)N1CCc3cc([N+](=O)[O-])ccc31)C2` (centres undefined) the ID50 was over 10 µg/kg.
`CCN1C2CCC1CC(NC(=O)N1CCc3ccccc31)C2` (centres undefined) showed an ID50 of over 10 µg/kg.
`CN1C2CCC1CC(NC(=O)N1CCc3ccccc31)C2` (centres undefined) gave an ID50 of 1.4 µg/kg.
Work on `CN1C2CCC1CC(OC(=O)N1CCc3ccccc31)C2` (centres undefined) yielded an ID50 of 4.3 µg/kg.
`CN1C2CCC1CC(NC(=O)n1cc(-c3ccccc3)c3ccccc31)C2` (centres undefined) was tested, and the ID50 was 5.1 µg/kg.
`CN1C2CCC1CC(NC(=O)N1CCc3cc(F)ccc31)C2` (centres undefined) gave an ID50 of over 10 µg/kg.
In the case of `CN1C2CCCC1CC(NC(=O)N1CCc3ccccc31)C2` (centres undefined), the ID50 is reported as 12.5 µg/kg.
`CC1N(C(=O)NC2CC3CCC(C2)N3C)c2ccccc2C1(C)C` (centres undefined) gave an ID50 of 1.4 µg/kg.
With `CN1C2CCC1CC(NC(=O)N1CC3(CC3)c3ccccc31)C2` (centres undefined) the ID50 was 3.5 µg/kg.
Work on `CN1C2CCC1CC(NC(=O)N1CCCc3ccccc31)C2` (centres undefined) yielded an ID50 of over 100 µg/kg.
With `CC1CN(C(=O)NC2CC3CCC(C2)N3C)c2ccccc21` (centres undefined) the ID50 was 3 µg/kg.
With `CN1C2CCC1CC(NC(=O)n1ccc3ccccc31)C2` (centres undefined) the ID50 was 7.1 µg/kg.
